In publication PMC4780725 (Drug Design, Development and Therapy, 2016):

Legend:
[1] = test system: NF-κB activation induced by TNF-α in BGC-823 cells; assay: Western blot of TNF-α-induced NF-κB activation; format: cell-based, human; conditions: BGC-823, 10 µM, 60 minutes pretreatment, TNF-α 1 ng/mL 15 minutes
In short: (§1)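 SGC-7901 or BGC-823 cells were pretreated 60 min with DMSO, test compound (5, 10 or 20 µM) or a reference NF-κB inhibitor (20 µM), then stimulated with TNF-α 1 ng/mL for 15 min. Whole-cell lysates were cleared at 12,000× g, 4°C, 10 min, and equal protein run on SDS-PAGE. Blots were probed overnight for p-IKK, IκB-α and p-IκB-α, then with HRP secondaries 1 h at 37°C. Densitometry normalised to IKK and GAPDH, respectively.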

[2] = test system: p65 nuclear translocation in SGC-7901 cells; assay: p65 nuclear translocation, Western blot of nuclear extracts, SGC-7901; format: cell-based, human; conditions: SGC-7901, pretreatment 60 minutes, TNF-α 1 ng/mL 60 minutes
In short: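 SGC-7901 cells were pretreated for 60 min with test compound (10 or 20 µM), a reference NF-κB inhibitor or DMSO, then stimulated with TNF-α at 1 ng/mL for 60 min. Cells were trypsinized and washed thrice in ice-cold PBS. Cytoplasmic extract came from Buffer A (10 min on ice) plus Buffer B (1 min) and a 16,000× g spin for 5 min; nuclear extract from the pellet in Buffer C for 40 min on ice. Nuclear p65 was normalized to Lamin B and cytoplasmic p65 to GAPDH.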

[3] = test system: p65 nuclear translocation in BGC-823 cells; assay: p65 nuclear translocation, immunofluorescence, BGC-823; format: cell-based, human; conditions: BGC-823, 20 µM, 60 minutes before TNF-α
In short: (§2)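 Cells were pretreated 60 min with DMSO, test compound (20 µM) or a reference NF-κB inhibitor (20 µM), then stimulated with TNF-α 1 ng/mL for 60 min. After an ice-cold PBS wash, cells were fixed 10 min at room temperature and blocked 1 h. They were incubated overnight at 4°C with rabbit anti-p65, then anti-rabbit Cy3 for 1 h in the dark, and DAPI for 5 min. Fluorescence microscopy at 20×10; p65 red and nuclei blue in merged images.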

[4] = test system: SGC-7901 or BGC-823 cells; assay: Cell cycle analysis by flow cytometry; format: cell-based, human; conditions: 24 hours
In short: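 Cells in RPMI-1640 with 10% FBS were exposed for 24 h to test compound (5 or 10 µM, or 20 µM for the reference) or DMSO. All cells were collected by trypsinization, PBS-washed, fixed in 75% ethanol for 1 h at −20°C, washed, and stained with PI for 15 min at 4°C in the dark. G0/G1, S and G2/M fractions were measured by FACS, from three separate treatments.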

[5] = test system: SGC-7901 or BGC-823 cells; assay: Apoptosis by Annexin-V/PI flow cytometry; format: cell-based, human; conditions: 10 or 20 µM, 24 hours
In short: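 SGC-7901 or BGC-823 cells in RPMI-1640 with 10% FBS at 37°C, 5% CO2, were treated 24 h with test compound (10 or 20 µM), a reference compound (20 µM) or DMSO. Cells were collected, washed twice in PBS, then stained with Annexin-V for 10 min in the dark and with PI for 5 min, and analysed by FACS. Annexin+/PI− cells were scored early apoptotic and Annexin+/PI+ late apoptotic/dead; three separate treatments.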

[6] = test system: GES-1 cells; assay: MTT cell viability assay, GES-1 normal gastric mucosa epithelial cells; format: cell-based; conditions: Homo sapiens, GES1, 72 h, read-out: IC50 values of compounds on cells, GES-1
In short: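 GES-1 cells were grown in RPMI-1640 with 10% FBS at 37°C and 5% CO2, seeded at ~5,000 cells/well, then exposed for 72 h to 0.096, 0.48, 2.4, 12 and 60 µM compound. MTT was added for 4 h, formazan dissolved in DMSO, and absorbance read at 490 nm. Inhibition was calculated against the DMSO control, and IC50 is the concentration giving 50% inhibition. At least three independent experiments were run.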

[7] = test system: NF-κB activation induced by TNF-α in SGC-7901 cells; assay: Western blot of TNF-α-induced NF-κB activation; format: cell-based, human; conditions: SGC-7901, 10 µM, 60 minutes pretreatment, TNF-α 1 ng/mL 15 minutes
In short: as §1

[8] = Stability in phosphate buffer by UV-visible absorption spectra; format: physicochemical; conditions: phosphate buffer pH 7.4, 250 to 600 nm, every 5 minutes for more than 25 minutes
In short: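 Test compound was dissolved and diluted in DMSO, then mixed into phosphate buffer at pH 7.4. Optical density from 250 to 600 nm was recorded every 5 min for more than 25 min.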

[9] = test system: caspase 3, bcl-2, bax in SGC-7901 cells; assay: Western blot of apoptosis-related proteins, SGC-7901; format: cell-based, human; conditions: SGC-7901, 10 µM, 24 hours
In short: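 SGC-7901 cells were exposed 24 h to DMSO, test compound (5, 10 or 20 µM) or a reference compound (20 µM). Lysates were cleared at 12,000× g, 4°C, and equal protein separated by SDS-PAGE. Blots were probed overnight for caspase 3, cleaved caspase 3, bax and bcl-2, with GAPDH as loading control. Bands were quantified by densitometry.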

[10] = test system: SGC-7901 and BGC-823 cells; assay: Matrigel invasion assay; format: cell-based, human; conditions: 24 hours; Da0324 5 or 10 µM, curcumin 10 µM
In short: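 Transwell inserts were coated with Matrigel and air-dried for 2 h at room temperature. Cells at 1×10^6 cells/mL in serum-free RPMI-1640 with compound or DMSO were placed in the upper chamber, with RPMI-1640 plus 10% FBS below, for 24 h at 37°C. Cells on the lower surface were fixed, crystal violet-stained and counted by light microscopy as the mean of three fields, from three separate treatments.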

[11] = test system: SGC-7901 or BGC-823 cells; assay: Clonogenic assay; format: cell-based, human; conditions: 5 µM, 24 hours treatment, then 7 days in fresh medium
In short: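 SGC-7901 or BGC-823 cells were exposed to test compound (2.5 or 5 µM) or DMSO for 24 h. The medium was then replaced with fresh medium and colonies grew for 7 days before crystal violet staining and photography.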

[12] = test system: p65 nuclear translocation in SGC-7901 cells; assay: p65 nuclear translocation, immunofluorescence, SGC-7901; format: cell-based, human; conditions: SGC-7901, 20 µM, 1 hour before TNF-α
In short: as §2

[13] = test system: SGC-7901 cells; assay: MTT cell viability assay, SGC-7901; format: cell-based, human; conditions: read-out: IC50 values of compounds on cells, SGC-7901, 72 hours, SGC-7901 gastric cancer cells
In short: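 SGC-7901 cells were seeded at ~5,000/well and exposed 72 h to test compound at 0.096, 0.48, 2.4, 12 and 60 µM. MTT was added for 4 h, formazan dissolved in DMSO and absorbance read at 490 nm. Inhibition ratio = (1 − A treated/A DMSO control) × 100%. IC50, the concentration giving 50% inhibition of proliferation, was calculated by curve fitting.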

| SMILES | Expression of p-IKK and p-IκB-α stimulated by TNF-α [1] | Nuclear p65 after TNF-α stimulation [2] | p65 nuclear translocation induced by TNF-α [3] | Cells arrested in the G2/M phase ([4]; 10 µM) | Number of early- and late-period apoptotic cells [5] | IC50 [6] | Phosphorylation of IKK and IκB-α stimulated by TNF-α [7] | Absorption intensity of the spectrum in phosphate buffer (degradation) [8] | Caspase 3 level and cleavage [9] | Invasion through Matrigel [10] | Colony formation [11] | p65 red fluorescence in cell nuclei after TNF-α [12] | Cells arrested in the G2/M phase ([4]; 20 µM) | IC50 [13] |
| --- | --- | --- | --- | --- | --- | --- | --- | --- | --- | --- | --- | --- | --- | --- |
| COc1ccc(OC)c(/C=C2\CC/C(=C\c3ccc(O)c(OC)c3)C2=O)c1 [Da0324, (2E,5E)-2-(2,5-dimethoxybenzylidene)-5-(4-hydroxy-3-methoxybenzylidene)cyclopentanone] | similarly inhibit the expression of p-IKK and p-IκB-α | did not significantly increase | could inhibit the p65 nuclear translocation | ~30% | significantly higher than those of the curcumin-treated cells | 27.3 ± 8.2 µM | significantly inhibit the phosphorylation of IKK and IκB-α | less degraded than curcumin | significantly reduced caspase 3 and induced its cleavage | obviously inhibited the invasion | No colonies were visible | the red fluorescence did not increase in the cell nuclei | – | – |
| COc1cc(/C=C/C(=O)CC(=O)/C=C/c2ccc(O)c(OC)c2)ccc1O [CUR, curcumin, reference compound] | – | – | – | – | – | 29.1 ± 3.8 µM | – | significantly decreased | – | could similarly inhibit cell invasion | no significant effects | – | ~ 10% | – |
| Cc1ccc2nc(NCCN)c3ncc(C)n3c2c1 [BMS345541, reference compound] | – | did not significantly increase | could inhibit the p65 nuclear translocation | – | – | 9.8 ± 2.5 µM | – | – | – | – | – | – | – | 7.8 ± 1.8 µM |
| COc1cccc(/C=C/C(=O)/C=C/c2cccc(OC)c2OC)c1OC [Compound B19, (1E,4E)-1,5-bis(2,3-dimethoxyphenyl)penta-1,4-dien-3-one] | – | – | – | – | – | 3.7 ± 1.9 µM | – | – | – | – | – | – | – | – |
